These results are taken from ChEMBL document CHEMBL1158469 (J Med Chem, 2009).

One series has as its system BP3. Nature of the series: (§1) Induction of apoptosis in human BP3 cells after 1 to 2 days by FITC-annexin V and propidium iodide assay. Format: functional, cell-based.
Series [1] in a line: as §1. Format: functional, cell-based.
The target in series [2] is Bcl-2-like protein 1 (Homo sapiens) (UniProt Q07817). As to the kind of experiment: Inhibition of Bcl-xL at 200 uM by 1D 1H NMR binding assay.
Chain of Bcl-2-like protein 1 (Homo sapiens) (Q07817 whole entry): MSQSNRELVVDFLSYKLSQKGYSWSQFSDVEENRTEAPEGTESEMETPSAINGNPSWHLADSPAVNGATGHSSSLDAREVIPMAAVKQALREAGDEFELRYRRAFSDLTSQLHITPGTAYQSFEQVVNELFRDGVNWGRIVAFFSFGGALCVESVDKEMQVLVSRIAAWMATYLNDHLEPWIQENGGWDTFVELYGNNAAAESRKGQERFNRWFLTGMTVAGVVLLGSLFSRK
Series [3] can be described thus: Stability in rat liver microsome at 4 uM after 1 hr. Format: ADME. The following applies: liver microsomes, read-out: Stability. Summed up:
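Compound incubated for 1 h in rat microsomal preparations; percentage of parent remaining was reported.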
A general note: Liver microsomes are vesicles of endoplasmic reticulum, rich in cytochrome P450 enzymes.

A further series has as its system NCI-H460. As to the kind of experiment: Cytotoxicity against human H460 cells assessed as cell viability after 72 hrs by ATP-LITE assay. The format is functional, cell-based. To be noted: NCI-H460, 72 h. Summed up:
(§2)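 ATP-LITE viability readout. Seeded 24 h before dosing (H460, H1299 at 2000 cells/well; PC3 at 3000 cells/well) in 12F2 or RPMI1640 with 5 mM L-glutamine, 5% FBS and pen/strep. Fresh 5% medium added, then compounds in 0.1% DMSO final. Viability read after 72 h treatment and normalized to DMSO-treated cells.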

Series [4] can be described thus: Chemical stability after 60 days at room temperature by HPLC/LC-MS analysis. Format: physicochemical. To be noted: 1440 h. Summed up:
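Solid compounds stored in air at room temperature for 60 days. Stability followed by HPLC combined with LC-MS.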

The test system of series [5] is Mus musculus. As to the kind of experiment: Toxicity in human Bcl2 expressing B6 transgenic mouse administered as single dose at 72 umol/kg, ip after 24 hrs. Format: organism-based. The following applies: in vivo.
Series [6] in a line: Cytotoxicity against human H1299 cells assessed as cell viability after 72 hrs by ATP-LITE assay. The following applies: NCI-H1299, 72 h. Format: functional, cell-based. Summed up:
as §2

A short description of series [7]: Cytotoxicity against human PC3-ML cells assessed as cell viability after 72 hrs by ATP-LITE assay. The format is functional, cell-based. Summed up: as §2
Series [8] in a line: Membrane permeability assessed as drug permeation at 100 uM at pH 7.2 after 8 hrs by PAMPA. The format is ADME. The following applies: pH 7.2, 8 h. Background: In PAMPA a lipid-coated filter parts donor from acceptor wells.
The nature of series [9]: Induction of apoptosis in human RS11846 cells after 1 to 2 days by FITC-annexin V and propidium iodide assay. Format: functional, cell-based.
The nature of series [10]: Stability in rat plasma after 1 hr at 37.5 degC. Format: ADME, cell-free. The following applies: read-out: Stability. Summed up: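 Compound incubated in rat plasma for 1 h; percentage of parent remaining was reported.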
The nature of series [11]: Cytotoxicity against wild type mouse fibroblast assessed as induction of cell death at 10 uM by FITC-annexin V and propidium iodide assay. Format: cell-based. Summed up: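 Wild-type MEFs seeded at half a million per well in DMEM with 10% FCS. Next day compound added at 0, 2.5, 5.0, 7.5 or 10 μM. On the following day, floating and trypsinized adherent cells were pooled and stained with Annexin V-FITC and PI in binding buffer. Analyzed by flow cytometry, with double-negative cells counted as viable.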

Series [12] relates to Mus musculus. Nature of the series: Reduction of spleen weight in human Bcl2 expressing B6 transgenic mouse at 72 umol/kg, ip administered as single dose after 24 hrs. Format: functional. Further details: scale not given: the % may be the effect or the level left. Summed up:
(§3)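 Age- and sex-matched B6Bcl2 transgenic mice (human BCL-2/IgH minigene, B cells accumulating in spleen), free of aggressive lymphoma. Single ip injection at 72 μmol/kg in 500 μL ethanol:Cremophor EL:saline 10:10:80; controls got vehicle alone. Killed with Avertin after 24 h and spleen weighed. Shrinkage expressed as percentage of maximum spleen-weight reduction.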

For series [13], the system named is Mus musculus. As to the kind of experiment: Induction of spleen weight shrinkage in human Bcl2 expressing B6 transgenic mouse at 72 umol/kg, ip administered as single dose after 24 hrs. The format is functional. Summed up:
as §3

The source made the active and inactive calls. The calls are words filed in the database; no cut-off is given here. A value given as a limit tells only on which side of the number the result lay.

The EC50 is the concentration giving half of the maximal effect.

As to `Cc1cc2c(C(=O)NCC3CCCCC3)c(O)c(O)cc2c(O)c1-c1c(C)cc2c(C(=O)NCC3CCCCC3)c(O)c(O)cc2c1O`, the results for the Activity result (in the series with BP3; with Mus musculus [5]; in series [11]) were “Dose-dependent effect”, “Toxic” and 80%, respectively. The EC50 in [1] turned out to be 0.9 µM; in the series with NCI-H460, 0.41 µM; in series [6], 4.8 µM; in series [7], 3.7 µM; in [9] it was 4.9 µM. Besides, the result in [2] was Active. Further, the remaining at 1 h, 4 µM in [3] stood at 90%. Moreover, the Stability entry in [4] is “Stable”. Moreover, the logPe in [8] was -6.67 log cm/s. Also, in series [10], the remaining at 1 h was 89%.

`Cc1cccc(CNC(=O)c2c(O)c(O)cc3c(O)c(-c4c(C)cc5c(C(=O)NCc6cccc(C)c6)c(O)c(O)cc5c4O)c(C)cc23)c1`: the Activity entry in the series on BP3 is “Dose-dependent effect”. The outcome in [2] was Active. The EC50 came out at 2.9 µM in the series with NCI-H460, 3.1 µM in [6], 10.2 µM in series [7] and 4.8 µM in series [9].

For `Cc1cc2c(C(=O)NCCc3cccc(Cl)c3)c(O)c(O)cc2c(O)c1-c1c(C)cc2c(C(=O)NCCc3cccc(Cl)c3)c(O)c(O)cc2c1O`, the EC50 in [1] was determined as 0.41 µM; with NCI-H460 it was 0.99 µM; in [6] it was 7.8 µM; in [7], 3.2 µM; in series [9], 4.6 µM. For the same molecule, the outcome in series [2] was Active. Moreover, the remaining at 1 h, 4 µM in series [3] came to 90%. Further, in [4], the Stability entry is “Stable”. Moreover, the Activity result in the series with Mus musculus [5] is listed as “Toxic”; with Mus musculus [12] it was 40%; in [11], 80%. The logPe in [8] was -7.71 log cm/s.

`CCc1ccc(CCNC(=O)c2c(O)c(O)cc3c(O)c(-c4c(C)cc5c(C(=O)NCCc6ccc(CC)cc6)c(O)c(O)cc5c4O)c(C)cc23)cc1`: the EC50 in series [1] was 0.2 µM; in the series on NCI-H460, 0.4 µM; in series [6], 0.36 µM; in series [7], 1.7 µM; in series [9], 3 µM. In addition, the Activity with Mus musculus [13] is given as 85%; with Mus musculus [5], “Toxic”; in series [11] it was 80%. In [3], the remaining at 1 h, 4 µM came out at 87%. For the same molecule, the Stability result in [4] was “Stable”. Also, the logPe in [8] is -8.15 log cm/s. In addition, the remaining at 1 h in series [10] stood at 94%.

In the case of `Cc1cc2c(C(=O)O)c(O)c(O)cc2c(O)c1-c1c(C)cc2c(C(=O)O)c(O)c(O)cc2c1O`, the Activity result with BP3 is “Dose-dependent effect”. Moreover, the EC50 (in [1]; with NCI-H460; in series [6]; in series [7]; in series [9]) was more than 30 µM in each case. Also, the result in series [2] was inactive.

With `Cc1cc2cc(O)c(O)cc2c(O)c1-c1c(C)cc2cc(O)c(O)cc2c1O`, the outcome (in series [2]; in the series with Mus musculus [13]) was inactive. Besides, the EC50 was more than 10 µM in the series on NCI-H460, 13.4 µM in [6], more than 10 µM in series [7] and more than 24.5 µM in series [9]. Further, the Activity result in the series with Mus musculus [5] was “Non-toxic”.

Regarding `Cc1cc2c(C(=O)Nc3cccc(C(F)(F)F)c3)c(O)c(O)cc2c(O)c1-c1c(C)cc2c(C(=O)Nc3cccc(C(F)(F)F)c3)c(O)c(O)cc2c1O`, the Activity entry in the series with BP3 is “Dose-dependent effect”. Besides, the result in series [2] was Active. For the same molecule, the EC50 with NCI-H460 worked out at 16.7 µM; in series [6] it was 28.7 µM; in [7] it was 12.2 µM; in series [9], 12.6 µM.

Take `Cc1cc2c(C(=O)NCc3cccc(Cl)c3)c(O)c(O)cc2c(O)c1-c1c(C)cc2c(C(=O)NCc3cccc(Cl)c3)c(O)c(O)cc2c1O`: in the series on BP3, the Activity result was “Dose-dependent effect”. Also, the outcome in [2] was Active. Besides, the EC50 in the series on NCI-H460 was 3.3 µM; in [6], 5.2 µM; in [7], 8.3 µM; in series [9], 7.3 µM.
